Data set [1] relates to Balamuthia mandrillaris. Nature of the data set: Antimicrobial activity against Balamuthia mandrillaris ATCC 50209 infected in HBMEC assessed as inhibition of amoeba-induced cytopathogenicity at 5 ug/mL after 24 hrs by LDH release assay. The class given is functional. The following applies: ATCC 50209, 24 h. An outline of the steps:
(§1)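 B. mandrillaris ATCC 50209 (grown on host-cell feeder layers) pretreated with drug for 45 min in serum-free medium, then added at 10^5 amoebae/well, with inhibitor still present, to primary HBMEC monolayers (RPMI 1640, 10% FBS, 10% NuSerum). Incubation at 37°C, 5% CO2, up to 24 h. Cytotoxicity read as LDH release into supernatant. Percent inhibition is relative to amoebae alone; mean ± SE.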
In general terms: Cytopathic effects are the visible damage that an infection or toxin causes in cultured cells.

The test system of data set [2] is Balamuthia mandrillaris. As to the kind of experiment: Antimicrobial activity against Balamuthia mandrillaris ATCC 50209 infected in HBMEC assessed as inhibition of amoeba-induced cytopathogenicity at 10 ug/mL after 24 hrs by LDH release assay. It is filed as functional. Conditions: ATCC 50209, 24 h. An outline of the steps: as §1
Data set [3] concerns Balamuthia mandrillaris. As to the kind of experiment: Antimicrobial activity against Balamuthia mandrillaris ATCC 50209 infected in HBMEC assessed as inhibition of encystment at 5 ug/mL after 7 days. It is filed as functional. Conditions: ATCC 50209, 168 h. An outline of the steps:
(§2)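 Trophozoites (>95%) held at 2 × 10^5/ml in RPMI 1640 with drug at 37°C for 48 h. SDS (0.5% final) lyses the remaining trophozoites, and a hemocytometer count is taken before and after SDS. % encystment = post-SDS/pre-SDS × 100, and percent inhibition is calculated from it; mean ± SE. For viability, cysts made before SDS were placed on HBMEC monolayers for up to 7 days and watched for trophozoite emergence.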

Data set [4] concerns Balamuthia mandrillaris. Nature of the data set: Antimicrobial activity against Balamuthia mandrillaris ATCC 50209 infected in HBMEC assessed as inhibition of encystment at 10 ug/mL after 7 days. The following applies: ATCC 50209, 168 h. The class given is functional. An outline of the steps: as §2
Data set [5] relates to Balamuthia mandrillaris. Nature of the data set: Antimicrobial activity against Balamuthia mandrillaris ATCC 50209 infected in HBMEC assessed as inhibition of encystment at 500 uM after 7 days. The class given is functional. Conditions: ATCC 50209, 168 h. An outline of the steps: as §2
Data set [6] relates to Balamuthia mandrillaris. Nature of the data set: Antimicrobial activity against Balamuthia mandrillaris ATCC 50209 infected in HBMEC assessed as inhibition of amoeba-induced cytopathogenicity at 100 uM after 24 hrs by LDH release assay. The class given is functional. The following applies: ATCC 50209, 24 h. An outline of the steps: as §1
The subject of data set [7] is Balamuthia mandrillaris. As to the kind of experiment: Antimicrobial activity against Balamuthia mandrillaris ATCC 50209 infected in HBMEC assessed as inhibition of amoeba-induced cytopathogenicity at 200 uM after 24 hrs by LDH release assay. It is filed as functional. The following applies: ATCC 50209, 24 h. An outline of the steps: as §1
Data set [8] concerns Balamuthia mandrillaris. As to the kind of experiment: Antimicrobial activity against Balamuthia mandrillaris ATCC 50209 infected in HBMEC assessed as inhibition of encystment at 100 uM after 7 days. The class given is functional. The following applies: ATCC 50209, 168 h. An outline of the steps: as §2
Data set [9] has as its system Balamuthia mandrillaris. Nature of the data set: Antimicrobial activity against Balamuthia mandrillaris ATCC 50209 infected in HBMEC assessed as inhibition of encystment at 200 uM after 7 days. Conditions: ATCC 50209, 168 h. The class given is functional. An outline of the steps:
as §2

Data set [10] relates to Balamuthia mandrillaris. As to the kind of experiment: Antimicrobial activity against Balamuthia mandrillaris ATCC 50209 infected in HBMEC assessed as inhibition of encystment at 10 uM […]. It is filed as functional. An outline of the steps:
as §2

The subject of data set [11] is Balamuthia mandrillaris. Nature of the data set: Antimicrobial activity against Balamuthia mandrillaris ATCC 50209 infected in HBMEC assessed as inhibition of amoeba-induced cytopathogenicity at 50 uM after 24 hrs by LDH release assay. It is filed as functional. The following applies: ATCC 50209, 24 h. An outline of the steps:
as §1

The subject of data set [12] is Balamuthia mandrillaris. As to the kind of experiment: Antimicrobial activity against Balamuthia mandrillaris ATCC 50209 infected in HBMEC assessed as inhibition of amoeba-induced cytopathogenicity at 10 uM after 24 hrs by LDH release assay. It is filed as functional. The following applies: ATCC 50209, 24 h. An outline of the steps:
as §1

In data set [13] the test system is Balamuthia mandrillaris. As to the kind of experiment: Antimicrobial activity against Balamuthia mandrillaris ATCC 50209 infected in HBMEC assessed as inhibition of encystment at 50 uM after 7 days. It is filed as functional. Conditions: ATCC 50209, 168 h. An outline of the steps: as §2
A short description of data set [14]: Cytotoxicity against HBMEC assessed as LDH release at 10 ug/mL. Conditions: human. (In general: LDH leaks from cells whose membrane has failed.)

As a reminder, the inhibition is how much of the control response was suppressed.

Take `C[C@@H]1CC[C@H]2[C@@H](C)C(=O)O[C@@H]3O[C@@]4(C)CC[C@@H]1[C@]32OO4` [ARTEMISININ]: the inhibition at 5 µg/mL with Balamuthia mandrillaris [1] came to 34%; with Balamuthia mandrillaris [3], 37%. Moreover, the figures for the inhibition at 10 µg/mL in the data set with Balamuthia mandrillaris [2] and in the data set on Balamuthia mandrillaris [4] were 45% and 52%, respectively.
For `CCC[C@@H]1C[C@@H](C(=O)N[C@@H]([C@H]2O[C@H](SC)[C@H](O)[C@@H](O)[C@H]2O)[C@H](C)Cl)N(C)C1` [CLINDAMYCIN], the figures for the inhibition at 5 µg/mL in the data set on Balamuthia mandrillaris [1] and in the data set on Balamuthia mandrillaris [3] were 16% and 4%, respectively. The results for the inhibition at 10 µg/mL in the data set on Balamuthia mandrillaris [2] and in the data set on Balamuthia mandrillaris [4] were 10% and 0%, respectively.
Take `C[C@@H]1C[C@@H]([C@H](O)CC2CC(=O)NC(=O)C2)C(=O)[C@@H](C)C1` [CYCLOHEXIMIDE]: the inhibition at 500 µM in the data set with Balamuthia mandrillaris [5] was determined as 98.4%. The inhibition at 100 µM in the data set with Balamuthia mandrillaris [6] worked out at 44%; in the data set with Balamuthia mandrillaris [8], 94%. In addition, the values for the inhibition at 200 µM in the data set with Balamuthia mandrillaris [7] and with Balamuthia mandrillaris [9] were 0% and 95%, respectively.
As to `C=C1[C@@H](C)[C@H]2[C@H](Cc3ccccc3)NC(=O)[C@]23[C@H](OC(C)=O)/C=C/[C@@](C)(O)C(=O)[C@@H](C)C/C=C/[C@H]3[C@@H]1O` [CYTOCHALASIN D], the inhibition at 10 µM in the data set on Balamuthia mandrillaris [10] is 42%; with Balamuthia mandrillaris [12], 13%. In addition, the inhibition at 50 µM in the data set with Balamuthia mandrillaris [11] is 42%; in the data set with Balamuthia mandrillaris [13] it was 64%. Further, in the data set with Balamuthia mandrillaris [8], the inhibition at 100 µM was determined as 76%.
For the compound `Nc1nc(=O)[nH]cc1F` [FLUCYTOSINE], the values for the inhibition at 5 µg/mL in the data set on Balamuthia mandrillaris [1] and in the data set on Balamuthia mandrillaris [3] were 20% and 43%, respectively. The inhibition at 10 µg/mL in the data set with Balamuthia mandrillaris [2] stood at 61%; in the data set with Balamuthia mandrillaris [4], 56%.
For the compound `CC(=O)N1CCN(c2ccc(OCC3COC(Cn4ccnc4)(c4ccc(Cl)cc4Cl)O3)cc2)CC1` (configuration not stated) [KETOCONAZOLE], the inhibition at 5 µg/mL with Balamuthia mandrillaris [1] worked out at 14%; in the data set with Balamuthia mandrillaris [3] it was 0%. Further, the inhibition at 10 µg/mL with Balamuthia mandrillaris [2] came out at 88.5%; in the data set with Balamuthia mandrillaris [4], 0%. In addition, in [14], the Activity was under 5%.
